From ChEMBL document CHEMBL1153610, “Synthesis and antiprotozoal activities of dicationic bis(phenoxymethyl)benzenes, bis(phenoxymethyl)naphthalenes, and bis(benzyloxy)naphthalenes” (Eur J Med Chem, 2009)
Calls of active or inactive are those of the source. No cut-off for these calls is given here.

How the values were obtained:
[1] = test system: Trypanosoma brucei rhodesiense; test: Antitrypanosomal activity against Trypanosoma brucei rhodesiense STIB900; assay type: functional, organism-based
[2] = Selectivity index, ratio of IC50 for rat L6 cells to IC50 for Trypanosoma brucei rhodesiense STIB900; assay type: toxicity, cell-based; conditions: read-out: Ratio IC50
Plasmodium falciparum = test: Antimalarial activity against chloroquine-resistant Plasmodium falciparum K1; assay type: functional, organism-based
[3] = Selectivity index, ratio of IC50 for rat L6 cells to IC50 for chloroquine-resistant Plasmodium falciparum K1; assay type: toxicity, cell-based; conditions: read-out: Ratio IC50
Leishmania donovani = test: Antileishmanial activity against Leishmania donovani MHOM/SD/62/1S-CL2D amastigotes; assay type: functional, organism-based
Method in brief: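 IC50 taken as the average of duplicate determinations against L. donovani.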

[4] = Selectivity index, ratio of IC50 for rat L6 cells to IC50 for Leishmania donovani MHOM/SD/62/1S-CL2D amastigotes; assay type: toxicity, cell-based; conditions: read-out: Ratio IC50
L6 = test: Cytotoxicity against rat L6 cells; assay type: cell-based
Method in brief: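 Rat L6 myoblasts served as the cytotoxicity measure. IC50 is the average of duplicate determinations.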

[5] = test system: Trypanosoma brucei rhodesiense; test: Antitrypanosomal activity against Trypanosoma brucei rhodesiense STIB900 infected NMRI mouse assessed mean survival time at 10 mg/kg, ip dosed for 4 days; assay type: functional; conditions: route intraperitoneal
Mus musculus = test: Toxicity in ip dosed NMRI mouse infected with Trypanosoma brucei rhodesiense STIB900; assay type: organism-based; conditions: in vivo
[6] = test system: Trypanosoma brucei rhodesiense; test: Antitrypanosomal activity against Trypanosoma brucei rhodesiense STIB900 infected NMRI mouse assessed as infection cure rate at 20 mg/kg, ip dosed for 4 days; assay type: functional, organism-based; parameters: dose 20 mg/kg
Method in brief: (§1)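 Mice infected with T. b. rhodesiense STIB900 were dosed intraperitoneally once daily for 4 days. Outcome was scored as cured/infected animals out of groups of four, plus mean survival days post infection for mice showing parasitemia relapse.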

[7] = test system: Trypanosoma brucei rhodesiense; test: Antitrypanosomal activity against Trypanosoma brucei rhodesiense STIB900 infected NMRI mouse assessed mean survival time at 20 mg/kg, ip dosed for 4 days; assay type: functional; conditions: route intraperitoneal
[8] = test system: Trypanosoma brucei rhodesiense; test: Antitrypanosomal activity against Trypanosoma brucei rhodesiense STIB900 infected NMRI mouse assessed as infection cure rate at 4 mg/kg, ip dosed for 4 days; assay type: functional, organism-based; parameters: dose 4 mg/kg
[9] = test system: Trypanosoma brucei rhodesiense; test: Antitrypanosomal activity against Trypanosoma brucei rhodesiense STIB900 infected NMRI mouse assessed mean survival time at 4 mg/kg, ip dosed for 4 days; assay type: functional; conditions: route intraperitoneal
[10] = test system: Trypanosoma brucei rhodesiense; test: Antitrypanosomal activity against Trypanosoma brucei rhodesiense STIB900 infected NMRI mouse assessed as infection cure rate at 5 mg/kg, ip dosed for 4 days; assay type: functional, organism-based; parameters: dose 5 mg/kg; method in brief: as §1
[11] = test system: Trypanosoma brucei rhodesiense; test: Antitrypanosomal activity against Trypanosoma brucei rhodesiense STIB900 infected NMRI mouse assessed mean survival time at 5 mg/kg, ip dosed for 4 days; assay type: functional; conditions: route intraperitoneal
[12] = test system: Trypanosoma brucei rhodesiense; test: Antitrypanosomal activity against Trypanosoma brucei rhodesiense STIB900 infected NMRI mouse assessed as infection cure rate at 100 mg/kg, po dosed for 4 days; assay type: functional, organism-based; parameters: dose 100 mg/kg
Method in brief: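 Mice infected with T. b. rhodesiense STIB900 received oral doses once daily for 4 days. Cure was scored as cured/infected animals, with mean survival days post infection for relapsing mice.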

[13] = test system: Trypanosoma brucei rhodesiense; test: Antitrypanosomal activity against Trypanosoma brucei rhodesiense STIB900 infected NMRI mouse assessed mean survival time at 100 mg/kg, po dosed for 4 days; assay type: functional

Row | Structure (SMILES) | IC50 [1] [nM] | selectivity ratio [2] | IC50 (Plasmodium falciparum) [nM] | selectivity ratio [3] | IC50 (Leishmania donovani) [nM] | selectivity ratio [4] | IC50 (L6) [nM] | Survival [5] [days] | Activity (Mus musculus) | Activity [6] | Survival [7] [days] | Activity [8] | Survival [9] [days] | Activity [10] | Survival [11] [days] | Activity [12] | Survival [13] [days]
1 | N=C(N)c1cccc(OCc2ccccc2COc2cccc(C(=N)N)c2)c1 | 140 | 602 | 109 | 775 | 5500 | 15.4 | 84600 | >27.3 | Toxic | – | – | – | – | – | – | – | –
2 | CC(C)NC(=N)c1ccc(OCc2ccc(COc3ccc(C(=N)NC(C)C)cc3)c3ccccc23)cc1 | 313 | 134 | 66.9 | 625 | 9730 | 4.29 | 41800 | – | – | – | – | – | – | – | – | – | –
3 | N=C(N)c1ccc(OCCCCCOc2ccc(C(=N)N)cc2)cc1 [PENTAMIDINE] | – | – | – | – | – | – | – | – | – | inactive | 42.8 | – | – | – | – | – | –
4 | CC(C)NC(=N)c1ccc(OCc2ccccc2COc2ccc(C(=N)NC(C)C)cc2)cc1 | 1680 | 97 | 10.9 | 15000 | 11700 | 14 | 163000 | – | – | – | – | – | – | – | – | – | –
5 | N=C(N)c1ccc(COc2ccc3cc(OCc4ccc(C(=N)N)cc4)ccc3c2)cc1 | 2360 | – | – | – | 7120 | – | 19300 | – | – | – | – | – | – | – | – | – | –
6 | N=C(N)c1ccc(OCc2cc(COc3ccc(C(=N)N)cc3)c3ccccc3c2)cc1 | 325 | 212 | 55.1 | 1250 | – | – | 68800 | – | – | inactive | 12 | – | – | – | – | – | –
7 | N=C(N)c1ccc(OCc2ccc(COc3ccc(C(=N)N)cc3)cc2)cc1 | 20.7 | 600 | 64 | 194 | 1320 | 9.4 | 12400 | – | – | inactive | 32 | – | – | – | – | – | –
8 | CC(C)NC(=N)c1cccc(OCc2ccccc2COc2cccc(C(=N)NC(C)C)c2)c1 | 1280 | > 126 | 111 | > 1470 | > 30000 | < 5.41 | > 162000 | – | – | – | – | – | – | – | – | – | –
9 | N=C(N)c1cccc(OCc2ccc(COc3cccc(C(=N)N)c3)cc2)c1 | 77.8 | 103 | 67.7 | 119 | > 200000 | < 0.0401 | 8020 | – | – | inactive | 19.5 | – | – | – | – | – | –
10 | Nc1nc(N)nc(Nc2ccc([As]3SCC(CO)S3)cc2)n1 (stereo not drawn) [MELARSOPROL] | – | 1220 | – | – | – | – | – | – | – | – | – | Active | >60 | – | – | – | –
11 | N=C(N)c1cccc(OCc2cccc(COc3cccc(C(=N)N)c3)c2)c1 | 47.3 | 1360 | 19.1 | 3360 | – | – | 64200 | – | – | – | – | – | – | inactive | 17 | – | –
12 | N=C(NO)c1cccc(OCc2cccc(COc3cccc(C(=N)NO)c3)c2)c1 | 7710 | 1.12 | 2090 | 4.12 | > 50000 | < 0.172 | 8600 | – | – | – | – | – | – | – | – | inactive | 14.5
13 | CONC(=N)c1ccc(OCc2cccc(COc3ccc(C(=N)NOC)cc3)c2)cc1 | 30400 | > 1.11 | > 9720 | > 3.46 | > 100000 | < 0.336 | > 33600 | – | – | – | – | – | – | – | – | inactive | 6
